Test results reported in ChEMBL document CHEMBL4138290, “Highly Oxidized Guaianolide Sesquiterpenoids with Potential Anti-inflammatory Activity from Chrysanthemum indicum” (J Nat Prod, 2018).
Calls of active or inactive are those of the source. No cut-off for these calls is given here.

Columns and labels:
[1] = tested on: RAW264.7; assay: Antiinflammatory activity in mouse RAW264.7 cells assessed as inhibition of LPS-induced NO production after 18 hrs by Griess assay; assay type: functional, cell-based; settings: RAW264.7, 18 h
Summary of the method: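 RAW264.7 murine macrophages (DMEM, 10% FBS, pen-strep, 37 °C, 5% CO2) seeded 6 × 10^4 cells/well for 18 h. Compound added with 1 μg/mL LPS for 18 h. Supernatant nitrite read with Griess reagent (10 min, OD 540 nm). Inhibition relative to DMSO-only control. L-NMMA as positive control. IC50 is mean ± SD of three independent experiments.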

[2] = tested on: RAW264.7; assay: Cytotoxicity against LPS-induced mouse RAW264.7 cells assessed as reduction in cell viability at 6.25 uM after 18 hrs by MTT assay; assay type: cell-based; settings: raw264.7, 18 h
Summary of the method: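 RAW264.7 cells were seeded at 5 × 10^3/well for 18 h, then exposed to compound at various concentrations with or without LPS (1.0 μg/mL) for 18 h. MTT (5 mg/mL, 20 μL) added for 4 h. Formazan dissolved in DMSO and read at 570 nm. Viability is relative to the DMSO-only control, set as 100%.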

[3] = tested on: RAW264.7; assay: Downregulation of COX-2 in LPS-induced mouse RAW264.7 cells at 2.5 uM by Western blot analysis; assay type: functional, cell-based
Summary of the method: (§1)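 Western blot in RAW264.7 cells treated with compound under LPS (1 μg/mL) stimulation. Cells lysed in 1% RIPA and protein quantified by BCA. SDS-PAGE, PVDF transfer, 5% skim milk block for 2 h at 25 °C, primary antibody 12 h at 4 °C, then secondary at room temperature.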

[4] = tested on: RAW264.7; assay: Downregulation of iNOS in LPS-induced mouse RAW264.7 cells at 2.5 uM by Western blot analysis; assay type: functional, cell-based; summary of the method: as §1
[5] = tested on: RAW264.7; assay: Inhibition of NF-kappaB in LPS-induced mouse RAW264.7 cells assessed as decrease in STAT3 phosphorylation at 1.25 to 5 uM by Western blot analysis; assay type: cell-based; summary of the method: as §1
[6] = tested on: RAW264.7; assay: Downregulation of total NF-kappaB level in LPS-induced mouse RAW264.7 cells at 1.25 to 5 uM by Western blot analysis; assay type: functional, cell-based; summary of the method: as §1
[7] = target: Transcription factor p65 (Mus musculus) (UniProt Q04207); assay: Inhibition of LPS-induced NF-kB p65 nuclear translocation in mouse RAW264.7 cells at 1.25 to 5 uM by Western blot analysis; assay type: cell-based; summary of the method: as §1
[8] = tested on: RAW264.7; assay: Inhibition of ERK phosphorylation in LPS-induced mouse RAW264.7 cells at 1.25 to 5 uM incubated with compound for 1 hr followed by LPS stimulation measured after 4 hrs by Western blot analysis; assay type: cell-based
Summary of the method: (§2)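 Western blot of MAPK phosphorylation in RAW264.7 cells. Cells pretreated with or without compound (1.25, 2.5, 5.0 μM) for 1 h, then LPS (0.1 μg/mL) for 4 h. Lysed in 1% RIPA, BCA protein assay, SDS-PAGE, PVDF, milk block 2 h at 25 °C, primary antibody 12 h at 4 °C, then secondary at room temperature.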

[9] = tested on: RAW264.7; assay: Inhibition of JNK phosphorylation in LPS-induced mouse RAW264.7 cells at 1.25 to 5 uM incubated with compound for 1 hr followed by LPS stimulation measured after 4 hrs by Western blot analysis; assay type: cell-based; summary of the method: as §2
[10] = target: MAP kinase p38 (Mus musculus) (UniProt P47811+O08911+Q9WUI1+Q9Z1B7); assay: Inhibition of p38 phosphorylation in LPS-induced mouse RAW264.7 cells at 1.25 to 5 uM incubated with compound for 1 hr followed by LPS stimulation measured after 4 hrs by Western blot analysis; assay type: cell-based; summary of the method: as §2

Sequence of Transcription factor p65 (Mus musculus) (Q04207 whole entry): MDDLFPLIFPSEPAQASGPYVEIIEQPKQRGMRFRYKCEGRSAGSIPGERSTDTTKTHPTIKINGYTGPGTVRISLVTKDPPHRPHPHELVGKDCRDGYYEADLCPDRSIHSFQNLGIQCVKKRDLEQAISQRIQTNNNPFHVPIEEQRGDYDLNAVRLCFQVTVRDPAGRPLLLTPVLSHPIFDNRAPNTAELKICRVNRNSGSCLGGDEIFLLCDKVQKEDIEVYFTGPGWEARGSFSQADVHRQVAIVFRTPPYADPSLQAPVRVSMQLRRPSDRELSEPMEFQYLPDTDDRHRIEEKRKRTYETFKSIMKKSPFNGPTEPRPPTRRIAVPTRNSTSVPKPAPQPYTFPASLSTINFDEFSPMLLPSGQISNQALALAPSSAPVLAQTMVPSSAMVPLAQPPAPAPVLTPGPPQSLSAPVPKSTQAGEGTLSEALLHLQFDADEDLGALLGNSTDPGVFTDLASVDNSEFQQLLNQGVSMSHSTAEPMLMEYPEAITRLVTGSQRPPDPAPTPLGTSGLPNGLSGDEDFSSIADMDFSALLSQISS

SMILES | IC50 [1] [µM] | further results
C=C(C)C(=O)O[C@@H]1C[C@H]2C(=C)C(=O)O[C@@H]2[C@H]2[C@](C)(O)[C@@H](Cl)[C@@H]3O[C@@]32[C@]1(C)O | 9.7 | –
C=C1C(=O)O[C@H]2[C@H]1CC[C@@](C)(O)[C@]13O[C@H]1[C@@H](O)[C@](C)(O)[C@H]23 | 21.5 | –
C=C1C(=O)O[C@H]2[C@H]1CC[C@@](C)(O)[C@]13C=C[C@](C)([C@@H]21)[C@]1(C3)C(=O)O[C@H]2[C@H]1CC[C@@](C)(O)[C@]13O[C@H]1[C@@H](O)[C@@](C)(O)[C@H]23 | > 50 | –
C=C1C(=O)O[C@H]2[C@@H]1[C@@H](OC(=O)/C(C)=C/C)C[C@@](C)(O)[C@@]13C=C[C@@](C)(OO1)[C@H]23 | 3.4 | –
C=C1C(=O)O[C@H]2[C@H]1C[C@@H](OC(=O)/C(C)=C\C)[C@@](C)(O)[C@]13O[C@H]1[C@@H](O)[C@@](C)(O)[C@H]23 | 7.1 | –
C=C1C(=O)O[C@H]2[C@H]1CC[C@@](C)(O)[C@]13C=C[C@](C)([C@@H]21)[C@]1(C3)C(=O)O[C@H]2[C@H]1CC[C@@](C)(O)[C@]13O[C@H]1[C@@H](O)[C@](C)(O)[C@H]23 | > 50 | –
C=C1C(=O)O[C@H]2[C@H]1C[C@@H](OC(=O)/C(C)=C/C)[C@@](C)(O)[C@]13O[C@H]1[C@H]1O[C@@]1(C)[C@H]23 | 6.3 | –
C=C1C(=O)O[C@H]2[C@@H]1[C@@H](OC(=O)C=C(C)C)C[C@@](C)(O)[C@@]13C=C[C@@](C)(OO1)[C@H]23 | 7.2 | –
CNC(=N)NCCC[C@H](N)C(=O)O [TILARGININE] | 25.8 | –

Continued, in another order:

IC50 [1] [µM] | SMILES | further results
4 | C=C1C(=O)O[C@H]2[C@H]1C[C@@H](OC(=O)/C(C)=C\C)[C@@](C)(O)[C@]13O[C@H]1[C@H]1O[C@@]1(C)[C@H]23 | –
4.8 | C=C1C(=O)O[C@H]2[C@H]1C[C@@H](OC(=O)C=C(C)C)[C@@](C)(O)[C@@]13O[C@@H]1[C@@H]1O[C@]1(C)[C@H]23 | –
1.4 | C=C1C(=O)O[C@H]2[C@H]1C[C@@H](OC(=O)/C(C)=C\C)[C@@](C)(O)[C@@]13O[C@@H]1[C@@H]1O[C@]1(C)[C@H]23 | Activity [2]: Non-Toxic; Activity [3]: Active; Activity [4]: Active; inhibition [5]: Active; Activity [6]: Active; inhibition [7]: Active; inhibition [8]: Active; inhibition [9]: Active; inhibition [10]: Active
3.9 | C=C1C(=O)O[C@H]2[C@H]1C[C@@H](OC(=O)/C(C)=C/C)[C@@](C)(O)[C@@]13O[C@@H]1[C@@H]1O[C@]1(C)[C@H]23 | –
